Reference: ChEMBL document CHEMBL1806378, “Osteogenic constituents from Pterospermum acerifolium Willd. flowers” (Bioorg Med Chem Lett, 2011)
Active and inactive are the calls of the source. The calls are words filed in the database; no cut-off is given here.

What was measured:
Osteoblast [1] = test: Induction of osteogenesis in rat calvaria-derived primary osteoblasts assessed as increase in ALP activity after 48 hrs by bradford assay relative to control; format: functional, cell-based
Method in brief: (§1)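 Primary rat calvarial osteoblasts (2 × 10^3 cells) seeded and exposed to graded compound concentrations for 48 h; BMP-2 as positive control, vehicle as control. ALP measured with p-nitrophenylphosphate substrate, read at 405 nm, normalized to total protein by Bradford assay. Three independent experiments, six replicates per point; mean ± SEM, one-way ANOVA versus control.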

Osteoblast [2] = test: Induction of osteogenesis in rat calvaria-derived primary osteoblasts assessed as increase in runx2 mRNA level at 100 pM after 48 hrs by quantitative PCR analysis; format: functional, cell-based
Method in brief: (§2)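 Primary rat calvarial osteoblasts treated 48 h at 100 pM; BMP-2, Col1 and runx2 transcript levels quantified by qPCR (optimized protocol). Four independent experiments in triplicate per treatment point; mean ± SEM compared with control.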

Bone marrow cell = test: Induction of mineralization in rat femur-derived bone marrow cells at 100 pM after 21 days by Alizarin Red S staining; format: functional, cell-based
Method in brief: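 Rat bone marrow cells (2 × 10^5) seeded and incubated 21 days with 100 pM compound; cells fixed, stained with alizarin red-S, dye extracted and optical density measured colorimetrically. Four independent experiments in triplicate; mean ± SEM versus control.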

Osteoblast [3] = test: Induction of osteogenesis in rat calvaria-derived primary osteoblasts assessed as increase in ALP activity at 10 pM after 48 hrs by bradford assay relative to control; format: functional, cell-based; method in brief: as §1
Osteoblast [4] = test: Induction of osteogenesis in rat calvaria-derived primary osteoblasts assessed as increase in ALP activity at 100 pM after 48 hrs by bradford assay relative to control; format: functional, cell-based; method in brief: as §1
Osteoblast [5] = test: Induction of osteogenesis in rat calvaria-derived primary osteoblasts assessed as increase in BMP2 mRNA level at 100 pM after 48 hrs by quantitative PCR analysis; format: functional, cell-based; method in brief: as §2
Osteoblast [6] = test: Induction of osteogenesis in rat calvaria-derived primary osteoblasts assessed as increase in ALP activity at 1 nM to 1 uM after 48 hrs by bradford assay relative to control; format: functional, cell-based; method in brief: as §1
[7] = Cytotoxicity against rat calvaria-derived primary osteoblasts assessed as cell viability by MTT assay; format: cell-based; details: osteoblast
Osteoblast [8] = test: Induction of osteogenesis in rat calvaria-derived primary osteoblasts assessed as increase in Col1 mRNA level at 100 pM after 48 hrs by quantitative PCR analysis; format: functional, cell-based; method in brief: as §2

O=c1cc(-c2cccc(O)c2)oc2cc(O)c(O[C@@H]3O[C@H](CO)[C@@H](O)[C@H](O)[C@H]3O)c(O)c12
Activity (Osteoblast [1]): inactive

COc1cc(C(O)C(O)CO)ccc1Oc1ccc(-c2cc(=O)c3c(O)cc(O)cc3o2)cc1O (centres undefined) [PTEROSPERMIN A]
Activity (Osteoblast [2]): Active | Activity (Bone marrow cell): Active | Activity (Osteoblast [3]): Active | Activity (Osteoblast [4]): Active | Activity (Osteoblast [5]): Active | Activity (Osteoblast [6]): inactive | Activity [7]: Non-toxic | Activity (Osteoblast [8]): Active

O=c1cc(-c2ccc(O)c(O)c2)oc2cc(O[C@@H]3O[C@H](CO)[C@@H](O)[C@H](O)[C@H]3O)cc(O)c12
Activity (Osteoblast [1]): inactive

CC1=CC(=O)CC(C)(C)[C@H]1/C=C/[C@H](C)O[C@@H]1O[C@H](CO)[C@@H](O)[C@H](O)[C@H]1O
Activity (Osteoblast [1]): inactive

C[C@@H]1O[C@@H](O[C@H]2[C@H](Oc3cc(O)c4c(=O)cc(-c5ccc(O)c(O)c5)oc4c3)O[C@H](CO)[C@@H](O)[C@@H]2O)[C@H](O)[C@H](O)[C@H]1O
Activity (Osteoblast [1]): inactive

O=C(/C=C/c1ccc(O)cc1)OC[C@H]1O[C@@H](Oc2c(-c3ccc(O)cc3)oc3cc(O)cc(O)c3c2=O)[C@H](O)[C@@H](O)[C@@H]1O [TILIROSIDE]
Activity (Osteoblast [2]): Active | Activity (Bone marrow cell): Active | Activity (Osteoblast [3]): Active | Activity (Osteoblast [4]): Active | Activity (Osteoblast [5]): Active | Activity (Osteoblast [6]): inactive | Activity [7]: Non-toxic | Activity (Osteoblast [8]): Active

O=C1OC(O)C=C1O (centres undefined) [PTEROSPERMIN C]
Activity (Osteoblast [2]): Active | Activity (Bone marrow cell): Active | Activity (Osteoblast [3]): Active | Activity (Osteoblast [4]): Active | Activity (Osteoblast [5]): Active | Activity (Osteoblast [6]): inactive | Activity [7]: Non-toxic | Activity (Osteoblast [8]): Active

C=C[C@@](C)(CCC=C(C)C)O[C@@H]1O[C@H](CO[C@@H]2O[C@@H](C)[C@H](O)[C@@H](O)[C@H]2O)[C@@H](O)[C@H](O)[C@H]1O
Activity (Osteoblast [1]): inactive
